This is a sample that favours compounds with a hit; in the whole collection about 7.2% have one here.
HEK293 NFkB inh: inhibitors of PMA/ionomycin-induced NF-kB reporter, primary screen, antigen receptor NF-kB inhibitor project, cell-based, HEK-293 luciferase reporter, luminescence. 0.21% of 62,000 active. inhibition, % at 3 µM. HEK-293 NF-kB luciferase reporter;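 active = inhibition above the mean of all tested compounds plus 3 SD, cut at about 40% in these data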;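 also: 0% = stimulated DMSO wells and 100% = 10 µM reference inhibitor 5653914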
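Material: HEK-293 cells with stable firefly luciferase reporter driven by four HIV NF-kB elements / Also added: PMA plus ionomycin mix as NF-kB-activating stimulus / Compound dosing: 3 µM once, 0.30% DMSO / Times: 1 h pretreatment, 16 h stimulation, 37 °C / Signal: luminescence / Evaluation: per-plate % inhibition versus controls / Benchmarks: DMSO and 10 µM reference inhibitor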
BAP1 inh: inhibitors of BAP1 deubiquitinase, primary screen, biochemical, Ub-AMC fluorescence, kinetic. Ubiquitin carboxyl-terminal hydrolase BAP1 (Homo sapiens), Q92560. recombinant BAP1, Ub-AMC hydrolysis fluorescence kinetic; hits give low values. calls only at 20 µM. 0.48% of 72,000 active. AID 436, 2006;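 active = activity remaining at or below 50% of control, provided the compound also passes the data quality filters; inactive = the rest, including low values that fail the filters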;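 also: 100% = DMSO wells rate and 0% = substrate alone blank rate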
Target sequence (Q92560 whole entry, looked up): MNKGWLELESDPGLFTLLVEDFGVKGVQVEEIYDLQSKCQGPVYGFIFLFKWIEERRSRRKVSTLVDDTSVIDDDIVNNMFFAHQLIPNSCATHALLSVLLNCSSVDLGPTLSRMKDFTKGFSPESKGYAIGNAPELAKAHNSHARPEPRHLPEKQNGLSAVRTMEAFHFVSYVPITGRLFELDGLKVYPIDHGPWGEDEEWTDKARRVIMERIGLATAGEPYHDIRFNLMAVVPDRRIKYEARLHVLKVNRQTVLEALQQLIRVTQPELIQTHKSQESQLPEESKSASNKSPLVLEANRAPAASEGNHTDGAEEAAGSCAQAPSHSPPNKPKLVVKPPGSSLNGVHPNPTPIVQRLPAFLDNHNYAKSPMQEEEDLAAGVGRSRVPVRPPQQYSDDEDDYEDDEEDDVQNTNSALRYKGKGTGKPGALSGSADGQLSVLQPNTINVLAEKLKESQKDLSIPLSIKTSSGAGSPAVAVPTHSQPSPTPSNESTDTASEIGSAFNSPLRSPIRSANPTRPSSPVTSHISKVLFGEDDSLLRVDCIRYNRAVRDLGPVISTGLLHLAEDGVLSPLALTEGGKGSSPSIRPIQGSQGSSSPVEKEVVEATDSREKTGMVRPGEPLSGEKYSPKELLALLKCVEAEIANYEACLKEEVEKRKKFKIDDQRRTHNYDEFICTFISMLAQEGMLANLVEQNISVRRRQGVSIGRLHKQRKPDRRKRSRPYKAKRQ
D1 allo mod: D1 CRE-luciferase signal change, two-sided – cell-based, HEK293 D1, dopamine EC30, D1 allosteric modulator project, primary screen | AID 641, 2007 | 5.9% of 58,000 active | dopamine EC30 potentiation; actives deviate in either direction | B-score at 10 µM;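 active = luminescence count or its row- and column-corrected plate score outside the 99.7% band of the plate's sample wells, on either side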
DAT uptake mod: changed hDAT dopamine uptake under cocaine IC80, either direction, primary screen, cocaine antagonist project, cell-based, LLC-PK1 hDAT, [14C]-dopamine uptake, MLSMR; Sodium-dependent dopamine transporter (Homo sapiens), Q01959; LLC-PK1 hDAT cells, [14C]-dopamine uptake with cocaine IC80; actives deviate in either direction; B-score at 10 µM; 1.3% of 110,000 active; AID 449768, 2010;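 active = Z score or B-score, a plate-position-corrected score, falls beyond the plate's 99.7% confidence bounds, in either direction; inactive = both scores lie inside the 99.7% bounds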;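 also: scored against the spread of the other compound wells on the same plate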
M1 antagonist: antagonists of rat M1 muscarinic receptor. 3.4% of 64,000 active. CHO-M1 cells, Fluo-4 calcium, ACh EC80 antagonist mode; hits give low values. B-score at 10 µM;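 active = calcium fluorescence response, raw or row-and-column corrected B-score, differing from the plate sample mean either way at a set confidence level, mostly lower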
M1 agonist: M1 muscarinic receptor agonists, primary screen, CHO-M1 cells, Fluo-4 calcium, agonist mode | Muscarinic acetylcholine receptor M1 | Fluo-4 calcium fluorescence; hits give high values | B-score at 10 µM | 3% of 64,000 active | AID 626, 2007;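 active = fluorescence rise, raw or as B-score row- and column-corrected plate score, outside the 99.7% band of its plate's samples, either direction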
M1 ag confirm: rat M1 muscarinic receptor agonists, confirmation, CHO-M1 cells, Fluo-4 calcium, duplicate retest; shares compounds with M1 agonist; Fluo-4 calcium fluorescence, agonist mode; actives lie on both sides; fluorescence change (max-min) at 10 µM; 19% of 1,700 active;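 active = fluorescence change differs from the solvent-only DMSO control mean at a set confidence level in both duplicate runs; inconclusive = differs from solvent-only control mean in just one of two runs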;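 also: an EC20 dose of acetylcholine follows compound addition during the same imaging run; raw fluorescence intensity difference in instrument units with no normalization to controls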
M4 agonist ctr: agonist activity at rat M4 receptor, confirmation, counter-screen for M1 allosteric modulator project, cell-based, agonist mode; shares compounds with M1 agonist; CHO M4/Gqi5 cells, Fluo-4 calcium fluorescence; actives lie on both sides; fluorescence change (max-min) at 10 µM; 9% of 1,700 active;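 active = fluorescence change differing from the plate's solvent-only control wells at 99.7% confidence in both duplicates, whether higher or lower; inconclusive = differs from solvent controls in only one of two duplicates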
* hit, by the source's call; i = inactive; ? = inconclusive; / = no result shown.

SMILES	HEK293 NFkB inh	BAP1 inh	D1 allo mod	DAT uptake mod	M1 antagonist	M1 agonist	M1 ag confirm	M4 agonist ctr
O=C(Oc1cccnc1)c1cccc(Cl)c1	14	i	0.05	0.053	0.33	1.1	/	/
Clc1ccc(Cc2nn[nH]n2)cc1	/	i	/	/	/	/	/	/
O=C(Cn1ncc2c(=O)oc3ccccc3c21)N1CCCN(Cc2ccccc2F)C1	19	i	-0.38	-0.51	-0.88	6*	-10	-33
COc1ccccc1N=c1oc2c(OC)cccc2cc1C(=O)NCc1ccco1	11	i	-0.41	0.2	0.072	0.21	/	/
c1ccc(-n2nnnc2NCCc2c[nH]c3ccccc23)cc1	1	i	-0.32	-0.38	-0.46	5.8*	-7.1	?
CCCN1Cc2cccc(C(=O)Nc3cc(OC)cc(OC)c3)c2C1=O	10	i	0.026	-0.34	0.062	0.28	/	/
COc1cc(C(=O)Nc2ccc3c(c2)OCCO3)ccc1OC(C)C	-15	i	0.11	0.98	0.73	3.7*	-25	-40
CCOc1ccc2cc(C(N)=O)c(=Nc3ccc(C(F)(F)F)cc3)oc2c1	/	i	/	/	/	/	/	/
COc1ccccc1CCn1cnc2c3cc(C)ccc3n(C)c2c1=O	-2	i	/	0.75	-0.44	1.8*	?	-81
Cc1ccccc1N1OC2C(=O)N(c3ccc(F)cc3)C(=O)C2C1c1ccccn1 (stereo not given)	25	i	-0.41	-0.77	-0.12	13*	-6.3	-15
CN(C)c1oc(-c2ccccc2F)nc1C#N	9	i	4.9	1	-1.1	8.3*	-14	-45
COc1cccc(NC(=O)CCN2C(=O)c3ccccc3S2(=O)=O)c1	/	/	/	-0.37	/	/	/	/
O=C(Nc1ccccc1)N1CC=C(c2ccc(F)cc2)CC1	-1	/	-0.58	0.4	-3.2*	5.4*	?	?
O=C(NCC(=O)N(c1ccccc1)C(C(=O)NC1CCCCC1)c1ccncc1)c1ccco1 (stereo not given)	25	i	/	-0.18	-0.025	2.5*	-11	?
CN(C)c1ccc(NC(=O)COc2ccc(Br)cc2)cc1	/	i	/	/	/	/	/	/
COCCNC(=O)C(c1ccc(C)o1)N(CC1CCCO1)C(=O)Cn1nnc2ccccc21 (stereo not given)	3	i	/	-0.099	-0.031	1.9*	?	-50
CCCOC(=O)c1ccc(OCC(O)Cn2c(C)nc3ccccc32)cc1 (stereo not given)	33	i	-3.2*	-0.15	-0.29	5.7*	?	-84
CCn1ccc(C(=O)Nc2ccc(Cl)cn2)n1	-15	i	-0.041	0.52	-0.19	0.12	/	/
CC1SC2(OC1=O)C1CC3CC(C1)CC2C3 (stereo not given)	/	i	/	/	/	/	/	/
CN(C)c1ccc(N=Cc2nc(-c3ccccc3)oc2O)cc1	21	i	-0.062	-0.44	0.074	21*	147*	61
CCCCC(=O)Nc1ccc(C(=O)N2CCCC(C(=O)OCC)C2)cc1 (stereo not given)	4	i	-0.78	0.025	-0.68	-0.17	/	/
O=C(Cn1cnc2c(nnn2-c2ccc(F)cc2)c1=O)N1CCCc2ccccc21	9	i	1.8	0.038	0.44	-3.2*	16	-41
COc1cccc(OCCCN2CCCCC2)c1	-2	i	-0.75	1.2	-0.52	-0.53	/	/

From PubChem
